This note sets out measurements from ChEMBL document CHEMBL4513216, “Probing the Open Global Health Chemical Diversity Library for Multistage-Active Starting Points for Next-Generation Antimalarials” (ACS Infect Dis, 2020).

The data set can be described thus: Toxicity liver stage against HepG2, at 10uM. Type of data set: cell-based. On the set-up: test concentration 10 uM, cell line HepG2-A16-CD81EGFP. The conditions noted are these: human, HepG2-A16-CD81EGFP cells; read-out: INHIBITION
Summed up:
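Uninfected HepG2-A16-CD81EGFP cells, 3 × 10^3 per well, 1536-well, plated on prespotted compound at 10 μM final, parasite-free screening media added to match infected plates; puromycin 10 μM positive, DMSO 0.5% negative; run in parallel with 48 h PbLuc assay at 37 °C, 5% CO2; viability by CellTiter-Glo luminescence, normalized to controls.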
For the molecule `CC1CCN(S(=O)(=O)N2CCc3sccc3C2)CC1`, the cytotoxicity at 10 µM was -30.8%.
Under `CN1Cc2nc[nH]c2C[C@H]1C(=O)NC1CCCCC1` stands 0.0515%.
The figure for `NC(=O)CN1C(=O)CO[C@H]2CN(Cc3ccccc3)C[C@H]21` is 0.67%.
Under `CCCc1nnsc1C(=O)NCC(O)c1cccs1` (stereo not drawn) stands 4.15%; under `CCOc1ccccc1NC(=O)NCCc1ccoc1`, -1.18%.
Take `c1cc(CN2CCC3(CC2)COC(COCC2CC2)C3)cs1` (stereo not drawn): the cytotoxicity at 10 µM was -0.272%.
Regarding `O=C(C1CCOC1)N1CCC2(CC1)COC2` (stereo not drawn), the cytotoxicity at 10 µM worked out at 3.06%.
Consider `Cc1ccc2c(c1)C1(CCN(S(C)(=O)=O)CC1)CN2C(=O)N(C)C`, for which the cytotoxicity at 10 µM is -121%.
The figure for `O=C([C@H]1C[C@H]2OCC[C@H]2N(C(=O)c2ccnnc2)C1)N1CCCCO1` is 4%; for `COC[C@H]1CCC[C@]12CN(Cc1cccc(C)n1)CCO2` it is 2.23%.
The figure for `CCS(=O)(=O)N1CCc2cc(C(=O)NC)c(N(C)C)nc2CC1` is -141%; for `Cc1nn(C)c2cn(CC(=O)NC3CCSCC3)nc12` it is 0.243%; for `CCn1ncc2c(C(F)(F)F)cc(-c3cnn(C)c3)nc21` it is 3.67%.
Under `CC(C)n1cc(N2CC(C(=O)N3CCCC3)CC2=O)cn1` (stereo not drawn) stands 3.79%.
As to `CN(C)CC1(O)CCN(C(=O)Cc2ccc3c(c2)CCC3)C1` (stereo not drawn), the cytotoxicity at 10 µM was -7.84%.
The figure for `Cc1cc(Nc2cnccn2)cc(C2CCCNC2)n1` (stereo not drawn) is 4.75%.
Under `COCCNC(=O)C(C)n1nc(-c2ccc(C)o2)cc(N)c1=O` (stereo not drawn) stands 1.26%; under `CN(c1cccnn1)[C@@H]1CC[C@@H]2CN(Cc3ccccc3C(=O)O)C[C@@H]21`, 7.43%; under `Cc1ccc(C2CCCN(S(=O)(=O)N3CCOCC3)C2)nc1` (stereo not drawn), 4.25%.
Under `Cc1ccc(S(=O)(=O)N2C[C@H]3C[C@H](NC(=O)C(C)C)[C@H]3C2)cc1` stands -4.59%; under `CC1CCCN(Cc2c(C3CC3)[nH]c3ncccc23)C1` (stereo not drawn), -34.1%; under `CNC(=O)C1(c2cnccn2)CCCN1C(=O)c1ncccc1C` (stereo not drawn), 4.22%.
As for `COc1ccc(Cn2cc(C(C)O)nn2)cc1` (stereo not drawn), the cytotoxicity at 10 µM worked out at 16.9%.
Under `Cc1nc(C2CCN(S(=O)(=O)c3ccc4c(c3)CCO4)CC2)n[nH]1` stands -8.91%; under `N#Cc1ccc(CS(=O)(=O)NC(=O)c2ccc3c(c2)COC3)cc1`, 3.65%; under `COc1ccccc1CC(NC(=O)N1CCOCC1)C(C)C` (stereo not drawn), 4.29%.
Regarding `Cc1nc(C(C)(C)NCc2ncc(C(C)C)o2)sc1C`, the cytotoxicity at 10 µM was determined as 6.32%.
Under `O=C1CCC(=O)N1CCn1nnc(-c2ccc(Br)cc2)n1` stands 4.26%; under `CS(=O)(=O)N1CCC(CNc2c(Cl)cccc2C#N)CC1`, -6.67%; under `N#CC1COCCN1C(=O)c1ccc2[nH]ccc2c1` (stereo not drawn), 14.4%.
Consider `COC(=O)c1ccc(NC(C)c2ccc3c(c2)CCC(=O)N3)nn1` (stereo not drawn), for which the cytotoxicity at 10 µM was 2.52%.
Under `CCn1ccnc1CN1CCN(C(C)C(=O)NCC(F)(F)F)CC1` (stereo not drawn) stands 9.73%; under `CC(CC(=O)c1ccco1)NC(=O)c1ccon1` (stereo not drawn), -17.9%.
On to `Cc1cccn2cc(CNS(=O)(=O)N3CCOCC3)nc12`, for which the cytotoxicity at 10 µM is -6.6%.
Take `COc1ccc(NC(=O)N2CCC(CSC)C2)cc1C` (stereo not drawn): the cytotoxicity at 10 µM came out at 3.36%.
On to `Cc1cccc(C2(C(=O)NCC3CN(C)CCO3)CC2)c1` (stereo not drawn), for which the cytotoxicity at 10 µM was -7.45%.
`CC(C)(C)OC(=O)NCCNC(=O)c1cnc(-c2ccccc2)nc1`: the cytotoxicity at 10 µM was found to be 8.12%.
Turning to `NS(=O)(=O)CCNC(=O)C1(c2ccccc2)CC1`, the cytotoxicity at 10 µM was -0.18%.
The figure for `CC(C)C1CN(C(=O)c2ccncc2)CCS1` (stereo not drawn) is 9.72%; for `Cc1nc(CCNC(=O)Nc2cc(C(F)(F)F)c[nH]c2=O)cs1` it is 0.614%.
The figure for `CCN(CC1CCOC1)C(=O)c1ccc(-c2ccsc2)nc1C` (stereo not drawn) is 6.39%; for `O=C(CN1CCCC1Cn1cncn1)Nc1ccnn1C1CCCC1` (stereo not drawn) it is -1.07%; for `CC(O)CN(c1ccccc1)S(=O)(=O)c1cc(C(=O)O)cc2c1CCC2` (stereo not drawn) it is 11.1%.
Under `CC1CCCCN1C(=O)c1ccc(Br)s1` (stereo not drawn) stands -8.21%; under `Cn1ccnc1-c1noc(NCc2ccc(Br)cc2)n1`, -4.32%; under `NC(=O)C1CCCN1C1CCN(C(=O)c2ccc3c(c2)OCO3)CC1` (stereo not drawn), 1.59%.
With `O=C1CCC(=O)N1CCN1CCC(=Cc2ccccc2)CC1`, the cytotoxicity at 10 µM was 8.82%.
Under `CC(C)(CNC(=O)CSc1nnnn1C1CC1)c1ccccc1F` stands 13.4%.
The figure for `CCCNC(=O)C(C)Nc1ccn(Cc2ccccn2)n1` (stereo not drawn) is -5.95%; for `CC(=O)N(Cc1noc(C)n1)C1CCN(CC2CCCC2)C1` (stereo not drawn) it is -12.3%; for `Cc1nc(CNC(=O)Nc2c(C)n[nH]c2C)cs1` it is 3.51%.
Under `CC(C)OCCOCc1cccc(NC(=O)N2CCCC(O)C2)c1` (stereo not drawn) stands -5.01%; under `CCCC(=O)NS(=O)(=O)c1ccc(C#N)c(C(F)(F)F)c1`, -12.8%; under `O=C1C(Nc2nccn3cnnc23)CCN1c1cccc(Cl)c1` (stereo not drawn), -1.7%.
Regarding `CCN(CC)C(=O)Nc1ccc(C(=O)N(C)C)c(C)c1`, the cytotoxicity at 10 µM worked out at 7.52%.
With `OC(CN1CCCc2cc(OC(F)F)ccc21)Cn1cccn1` (stereo not drawn), the cytotoxicity at 10 µM was found to be 6.85%.
`CCN1CCCCC1C(=O)Nc1cccc(-c2nnc[nH]2)c1` (stereo not drawn): the cytotoxicity at 10 µM is 4.03%.
Turning to `CN(C)CCn1c(=O)oc2ccc(NC(=O)C3CCCO3)cc21` (stereo not drawn), the cytotoxicity at 10 µM was 0.743%.
The figure for `Cn1ccnc1CNC1CCCN(Cc2noc(C3CC3)n2)C1` (stereo not drawn) is -11.1%.
With `O=C(CCc1cccc(F)c1F)N1CCN(Cc2ccco2)CC1`, the cytotoxicity at 10 µM was -11.5%.
The figure for `Cc1nc(C)c2c(n1)CCN(C(=O)CC1CC1)CC2` is 2.34%; for `COc1cccc(C(C(=O)O)N2CCC(Cn3cccn3)CC2)c1OC` (stereo not drawn) it is -1.77%; for `COCCN(Cc1cnn(C)c1)CC1CCOC1` (stereo not drawn) it is -8.52%.
The figure for `COc1ccccc1OC1CN(C(=O)C2CNCC(=O)N2)C1` (stereo not drawn) is 5.46%.
Under `CC(=O)N1Cc2cnc(C(C)(C)C)nc2C1` stands -122%; under `CCC1c2cccn2CCN1C(=O)c1cc(OC)nc(OC)n1` (stereo not drawn), 15%.
Turning to `CCc1ncc2c(n1)CN(c1cc(N3CCN(C)CC3)nc(N)n1)C2`, the cytotoxicity at 10 µM came out at 22.8%.
As for `CC(C)Cn1cncc1CNC(=O)c1cccc(Cn2cccn2)c1`, the cytotoxicity at 10 µM is -3.12%.
The figure for `CCc1csc(CNC(=O)C(CC)n2cccn2)n1` (stereo not drawn) is -0.651%.
The figure for `COC(=O)N1CCN(c2ncnc3nc(C)cc(C)c23)CC1` is -15.2%; for `Cc1noc(C)c1CN(C)c1nc(C2CCCC2)nc2c1cnn2C` it is 22.2%.
The figure for `Cc1cc(=O)[nH]c(SC(C)C(=O)N2CCCN(C3CCCC3)CC2)n1` (stereo not drawn) is -8.04%.
With `Cc1cc2c(=O)n3c(nc2s1)CCN(C(=O)c1ccncc1)CC3`, the cytotoxicity at 10 µM came out at 1.08%.
The figure for `Cc1nc(CN2CCCC(NCc3ccc4c(c3)CCO4)C2)no1` (stereo not drawn) is -3.61%; for `CCc1nc(C2CCCN2Cc2ccno2)no1` (stereo not drawn) it is 2.52%; for `c1ccc(Cc2noc(CN3CCc4cncnc4C3)n2)cc1` it is -5.91%.
Under `COc1cc(CCC(=O)NC(C)C)ccc1OCC(F)(F)F` stands -4.24%.
Under `CCCc1nc(C)c(C(=O)NCCNc2ncccn2)s1` stands -7.22%.
For `Cn1ncc2c(=O)[nH]c(CN3CCCC3CC(C)(C)C)nc21` (stereo not drawn), the cytotoxicity at 10 µM is -1.09%.
The figure for `Cn1ncc2c(=O)[nH]c(CN3CCCC3CCc3ccccc3)nc21` (stereo not drawn) is -8.21%; for `Cc1cccc(-c2nc(CNC3CCc4nc(C)nn4C3)no2)c1` (stereo not drawn) it is -4.3%.
As to `COc1ccccc1COCC(O)CN1CC(n2cccn2)C1` (stereo not drawn), the cytotoxicity at 10 µM is -6.25%.
For the molecule `O=C(CCc1ccco1)N1CCCN(Cc2cscn2)CC1`, the cytotoxicity at 10 µM amounted to 3.28%.
The figure for `CC(C)N1CCN(C(=O)C(C)n2cncn2)CC1` (stereo not drawn) is 0.724%; for `CSc1ccc(CNC(=O)NCC(O)c2cccc(F)c2)cc1` (stereo not drawn) it is -6.16%; for `Cc1cnc(C(=O)NCc2ccc3c(c2)CCCN3C)cn1` it is -4.92%.
The figure for `Cc1nnc(N2C[C@H](OCc3ccncc3)[C@H]3OCCC[C@H]32)s1` is 13.6%; for `NC(=O)CN1CC(c2nc(C3CC3)no2)C1` it is 5.62%; for `O=C(C[C@@H]1COC[C@H]2CN(Cc3ccncc3)C[C@@H]12)N1CCOCC1` it is 6.59%.
For the molecule `C[C@H]1CN(Cc2cccc(F)c2)C[C@@]12CCN(CC(=O)N(C)C)C2=O`, the cytotoxicity at 10 µM was -7.13%.
The figure for `Cn1nnc2c1CCN(C(=O)C1CCC1)C2COCCN1CCCC1` (stereo not drawn) is 11%; for `CC[C@H]1N(CC2CCC2)CCC[C@]12CCC(=O)N2Cc1ccncc1` it is -0.508%.
`CCOCC1CN(C(=O)CS(C)(=O)=O)Cc2cnn(C)c21` (stereo not drawn): the cytotoxicity at 10 µM is -6.63%.
Under `N#Cc1cccc(N2CC3(CCN(C(=O)c4cccnc4)C3)CC2=O)c1` (stereo not drawn) stands 0.925%; under `Cc1noc(C)c1CN1CCO[C@H]2CN(CC3CC3)C[C@H]21`, -4.25%.
Under `COCC1CC2(CCN(S(=O)(=O)C3CC3)CC2)CN1c1ncccn1` (stereo not drawn) stands -2.01%.
Under `CO[C@@H]1CCN(C(=O)Cc2cccc(F)c2)[C@H]1Cc1cccnc1` stands -4.89%.
As to `CC(=O)N1CCN(Cc2ccco2)CC2(CC(=O)N(C)C2)C1` (stereo not drawn), the cytotoxicity at 10 µM was -3.81%.
